Each structure is given as a SMILES string.

One data set addresses Lck (Homo sapiens, UniProt P06239). The data set is described as follows: Photoaffinity-labeling. It counts as biochemical. To be noted: for photolabeling of Lck in the presence of an ATP-competitive inhibitor of Lck: Figure S2, competition with ATP-competitive Lck inhibitor; for photolabeling efficiency of Lck (in words): compared with compound 1. In short, it runs like this:
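Commercial Lck photolabelled with biotin-tagged benzophenone ligands at 0, 3, 9, 18, 36, 90 and 180 µM. Western blot on PVDF: after blocking, streptavidin-HRP (1:10,000 in 3% non-fat milk/TBS-T) and ECL-Plus chemiluminescence. Bands quantified with background subtracted as 0%; 100% = maximal band of reference photoligand at 180 µM. EC50 from sigmoidal fit of triplicates (n = 3), with 95% CI.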

Data set [1] in a line: Decomposition of free photoligands under UV light. The format is physicochemical. The settings on record: UV-A lamp λmax 350 nm, up to 30 min, HPLC. The essentials: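 Each probe at 30 µM in buffer was held on ice about 5 cm below six 15 W blacklight lamps (λmax 350 nm). Aliquots taken at 0, 10 and 30 min were analysed by RP-HPLC with UV detection at 280 nm. Intact probe concentration was estimated from chromatogram peak areas.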

Sequence of Lck (P06239 whole entry): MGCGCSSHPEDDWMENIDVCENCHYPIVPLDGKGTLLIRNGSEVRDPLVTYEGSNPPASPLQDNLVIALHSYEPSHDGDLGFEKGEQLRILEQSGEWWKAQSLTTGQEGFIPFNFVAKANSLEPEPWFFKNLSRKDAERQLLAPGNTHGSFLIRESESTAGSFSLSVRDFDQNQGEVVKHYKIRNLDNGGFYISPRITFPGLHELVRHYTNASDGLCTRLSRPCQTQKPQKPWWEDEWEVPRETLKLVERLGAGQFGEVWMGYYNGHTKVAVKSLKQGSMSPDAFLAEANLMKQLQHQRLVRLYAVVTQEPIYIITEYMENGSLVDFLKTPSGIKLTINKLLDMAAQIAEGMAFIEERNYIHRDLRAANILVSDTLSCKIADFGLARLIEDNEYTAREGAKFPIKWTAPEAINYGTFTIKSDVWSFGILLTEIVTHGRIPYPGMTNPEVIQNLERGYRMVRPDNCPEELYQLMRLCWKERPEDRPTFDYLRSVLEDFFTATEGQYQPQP

Turning to `Nc1ncnc2c1ncn2CC(=O)N(CCNC(=O)CNC(=O)[C@H](Cc1ccc(C(=O)c2ccccc2)cc1)NC(=O)CCCNC(=O)CCCC[C@@H]1SC[C@@H]2NC(=O)N[C@@H]21)CC(=O)NCC(=O)O` [Compound 1], the “photolabeling of Lck in the presence of an ATP-competitive inhibitor of Lck” value at Lck was “completely blocked”. For the compound `Nc1ncnc2c1ncn2CC(=O)N(CCNC(=O)[C@@H](CO)NC(=O)[C@H](Cc1ccc(C(=O)c2ccccc2)cc1)NC(=O)CCCNC(=O)CCCC[C@@H]1SC[C@@H]2NC(=O)N[C@@H]21)CC(=O)NCC(=O)O` [Compound 2], at Lck, the “photolabeling of Lck in the presence of an ATP-competitive inhibitor of Lck” value is “completely blocked” and the “photolabeling efficiency of Lck (in words)” value was “comparable to that of 1”. The corresponding values for `Nc1ncnc2c1ncn2CC(=O)N(CCNC(=O)[C@@H](CCC(=O)O)NC(=O)[C@H](Cc1ccc(C(=O)c2ccccc2)cc1)NC(=O)CCCNC(=O)CCCC[C@@H]1SC[C@@H]2NC(=O)N[C@@H]21)CC(=O)NCC(=O)O` [Compound 3] are “completely blocked” and “comparable to that of 1”. For `Nc1ncnc2c1ncn2CC(=O)N(CCNC(=O)[C@H]1CCCN1C(=O)[C@H](Cc1ccc(C(=O)c2ccccc2)cc1)NC(=O)CCCNC(=O)CCCC[C@@H]1SC[C@@H]2NC(=O)N[C@@H]21)CC(=O)NCC(=O)O` [Compound 4], the “decomposition of free ligand under UV (in words)” value in data set [1] was “almost identical to that of 1”. On to `Nc1ncnc2c1ncn2CC(=O)N(CCNC(=O)CCCNC(=O)[C@H](Cc1ccc(C(=O)c2ccccc2)cc1)NC(=O)CCCNC(=O)CCCC[C@@H]1SC[C@@H]2NC(=O)N[C@@H]21)CC(=O)NCC(=O)O` [Compound 6], for which, on Lck, the “photolabeling of Lck in the presence of an ATP-competitive inhibitor of Lck” value is given as “completely blocked”.

Values taken from paper PMC2581794 (Bioorganic & medicinal chemistry, 2008).
